Assay results published in ChEMBL document CHEMBL1124035, “1-Amino-substituted 4-methyl-5H-pyrido[4,3-b]indoles (gamma-carbolines) as tricyclic analogues of ellipticines: a new class of antineoplastic agents” (1988).

Columns and labels:
Calf thymus DNA = assay: Apparent DNA affinity constant; assay type: nucleic-acid assay; details: Bos taurus
Method in brief: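 Apparent DNA affinity constant was measured by competition with ethidium bromide. Buffer was 20 mM Na2HPO4/NaH2PO4, 0.1 M NaCl, 1 mM EDTA, pH 7.4, with calf thymus DNA at 10 μg/mL. Values are given in 10^6 M⁻¹.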

L1210 = assay: Ability to reduce the cell count to 50% in L1210 culture cells; assay type: functional; details: Mus musculus, read-out: ID50 (the source's name)
Method in brief: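 L1210 cells in exponential growth in RPMI 1640 with 2 mM glutamine, penicillin/streptomycin and 10% FCS, 37 °C, 5% CO2. Drugs dissolved in distilled water were added to cells at 0.8 × 10^5 cells/mL for 48 h, then cells were counted. ID50 is the concentration halving cell proliferation versus controls, from regression of dose-response data; mean of two independent experiments.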

Mus musculus [1] = assay: Antitumor activity against P388 leukemia in mice at a dose of 10 mg/kg administered intraperitoneally for 5 days; assay type: functional; details: route intraperitoneal
Method in brief: (§1)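 CDF1 hybrid male or female mice, 10 per group, were inoculated ip with 10^6 viable P388 cells on day 0. Drugs in distilled water were given ip (0.1 mL/10 g body weight) daily D1-5. Vehicle, 5-fluorouracil and BD 84 were given the same way. T/C = median survival day of treated / controls × 100; T/C > 128% was significant; cures counted at D60.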

Mus musculus [2] = assay: Antitumor activity against P388 leukemia in mice at a dose of 2.5 mg/kg administered intraperitoneally for 5 days; assay type: functional; details: route intraperitoneal; method in brief: as §1
Mus musculus [3] = assay: Antitumor activity against P388 leukemia in mice at a dose of 20 mg/kg administered intraperitoneally for 5 days; Nontoxic at this dose; assay type: functional; details: route intraperitoneal
Method in brief: (§2)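 CDF1 hybrid male or female mice, 10 per group, were inoculated ip on day 0 with 10^6 viable P388 leukemia cells. Drug in distilled water was given ip (0.1 mL/10 g body weight) daily on days 1-5, with vehicle, 5-fluorouracil and BD 84 controls given the same way. T/C = median survival of treated/controls × 100; T/C > 128% counted as significant.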

Mus musculus [4] = assay: Antitumor activity against P388 leukemia in mice at a dose of 5 mg/kg administered intraperitoneally for 5 days; assay type: functional; details: route intraperitoneal; method in brief: as §2
Mus musculus [5] = assay: Antitumor activity against P388 leukemia in mice at a dose of 0.5 mg/kg administered intraperitoneally for 5 days; assay type: functional; details: route intraperitoneal; method in brief: as §1
Mus musculus [6] = assay: Antitumor activity against P388 leukemia in mice at a dose of 1 mg/kg administered intraperitoneally for 5 days; assay type: functional; details: route intraperitoneal; method in brief: as §1
Mus musculus [7] = assay: Antitumor activity against P388 leukemia in mice at a dose of 16 mg/kg administered intraperitoneally for 5 days; assay type: functional; details: route intraperitoneal; method in brief: as §1
Mus musculus [8] = assay: Antitumor activity against P388 leukemia in mice at a dose of 2 mg/kg administered intraperitoneally for 5 days; assay type: functional; details: route intraperitoneal; method in brief: as §1
Mus musculus [9] = assay: Antitumor activity against P388 leukemia in mice at a dose of 24 mg/kg administered intraperitoneally for 5 days; assay type: functional; details: route intraperitoneal; method in brief: as §2
Mus musculus [10] = assay: Antitumor activity against P388 leukemia in mice at a dose of 4 mg/kg administered intraperitoneally; assay type: functional; details: route intraperitoneal
Mus musculus [11] = assay: Antitumor activity against P388 leukemia in mice at a dose of 8 mg/kg administered intraperitoneally for 5 days; assay type: functional; details: route intraperitoneal; method in brief: as §2

Structure (SMILES)	K aff (Calf thymus DNA) [M⁻¹]	IC50 (L1210) [nM]	T/C (Mus musculus [1]) [%]	T/C (Mus musculus [2]) [%]	T/C (Mus musculus [3]) [%]	T/C (Mus musculus [4]) [%]	T/C (Mus musculus [5]) [%]	T/C (Mus musculus [6]) [%]	T/C (Mus musculus [7]) [%]	T/C (Mus musculus [8]) [%]	T/C (Mus musculus [9]) [%]	T/C (Mus musculus [10]) [%]	T/C (Mus musculus [11]) [%]
CN(C)CCCNc1nccc2c1c1cc(O)ccc1n2C	120000	190	169	137	173	145							
CCN(CC)CCCNc1nccc2c(C)c3[nH]c4ccc(OC)cc4c3c(C)c12 [RETELLIPTINE]	700000	100					171	178	283	188	113	245	273
